In ChEMBL document CHEMBL1138573, “Synthesis and molluscicidal activity of some new thiophene, thiadiazole and pyrazole derivatives” (2009):
In brackets after ≈: the same amount, converted by molar mass.

How the values were obtained:
Type in all cases: functional
[1] = test system: Biomphalaria alexandrina; assay: Molluscicidal activity against Biomphalaria alexandrina assessed as number of dead snail per 10 snails at 4 ppm after 24 hrs
How it was run: (§1)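 Field-collected B. alexandrina snails held 45 days in the lab, fed daily on lettuce, and checked free of parasitic infection. Compound mixed with a few drops of Tween 20, then suspended in untreated raw River Nile water at seven concentrations of 4–16 ppm, in aerated glass jars. Ten snails of similar size (ca. 7 mm) per jar, kept 24 h at ambient temperature. Run three times and the mean number killed taken. LC50 and LC90 were derived from this mortality. Control was water with Tween 20. Follows WHO guidelines.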

[2] = test system: Biomphalaria alexandrina; assay: Molluscicidal activity against Biomphalaria alexandrina assessed as number of dead snail per 10 snails at 6 ppm after 24 hrs; how it was run: as §1
[3] = test system: Biomphalaria alexandrina; assay: Molluscicidal activity against Biomphalaria alexandrina assessed as number of dead snail per 10 snails at 8 ppm after 24 hrs; how it was run: as §1
[4] = test system: Biomphalaria alexandrina; assay: Molluscicidal activity against Biomphalaria alexandrina assessed as number of dead snail per 10 snails at 10 ppm after 24 hrs; how it was run: as §1
[5] = test system: Biomphalaria alexandrina; assay: Molluscicidal activity against Biomphalaria alexandrina assessed as number of dead snail per 10 snails at 12 ppm after 24 hrs; how it was run: as §1
[6] = test system: Biomphalaria alexandrina; assay: Molluscicidal activity against Biomphalaria alexandrina assessed as number of dead snail per 10 snails at 14 ppm after 24 hrs; how it was run: as §1
[7] = test system: Biomphalaria alexandrina; assay: Molluscicidal activity against Biomphalaria alexandrina assessed as number of dead snail per 10 snails at 16 ppm after 24 hrs; how it was run: as §1
[8] = test system: Biomphalaria alexandrina; assay: Molluscicidal activity against Biomphalaria alexandrina after 24 hrs; conditions: for LC50: Biomphalaria alexandrina, 24 h; how it was run: as §1

| SMILES | Activity [1] | Activity [2] | Activity [3] | Activity [4] | Activity [5] | Activity [6] | Activity [7] | LC90 [8] [ppm] | LC50 [8] [µg/mL] | LC100 [8] [ppm] |
| --- | --- | --- | --- | --- | --- | --- | --- | --- | --- | --- |
| Cc1n[nH]c(Nc2ccccc2)c1C(=O)c1ccccc1 | 1 | 3 | 4 | 8 | 9 | 10 | 10 | 18 | 13 (≈ 46.9 µM) | – |
| CC(=O)c1sc(Nc2ccccc2)c(C(=O)c2ccccc2)c1C | 1 | 3 | 5 | 8 | 8 | 10 | 10 | 22 | 16 (≈ 47.7 µM) | – |
| CC(=O)/C(C(=O)c1ccccc1)=C1/SC(C(=O)c2ccccc2)=NN1c1ccccc1 | 2 | 2 | 4 | 6 | 9 | 10 | 10 | 10 | 8 (≈ 18.8 µM) | – |
| CC(=O)/C(C(=O)c1ccccc1)=C1/SC(C(=O)c2ccccc2)=NN1c1ccc(C)cc1 | 2 | 3 | 5 | 8 | 10 | 10 | 10 | 9 | 5.5 (≈ 12.5 µM) | – |
| Cc1c(C(=O)c2ccccc2)sc(Nc2ccccc2)c1C(=O)c1ccccc1 | 1 | 4 | 5 | 6 | 9 | 10 | 10 | 20 | 15.6 (≈ 39.2 µM) | – |
| COc1ccc(N2N=C(C(=O)c3ccccc3)S/C2=C(/C(C)=O)C(=O)c2ccccc2)cc1 | 1 | 3 | 4 | 7 | 10 | 10 | 10 | 11 | 6 (≈ 13.1 µM) | – |
| O=C(Nc1cc(Cl)c([N+](=O)[O-])cc1Cl)c1ccccc1O | – | – | – | – | – | – | – | – | – | 1 |
| CCOC(=O)c1sc(Nc2ccccc2)c(C(=O)c2ccccc2)c1C | 0 | 1 | 1 | 2 | 2 | 4 | 10 | 20 | 18 (≈ 49.3 µM) | – |
| Cc1c(C(=O)O)sc(Nc2ccccc2)c1C(=O)c1ccccc1 | 1 | 2 | 3 | 5 | 6 | 8 | 10 | 23 | 19 (≈ 56.3 µM) | – |
